Tested on: not listed separately
Experiment: Apparent intrinsic clearance in human liver microsomes
Format: ADME
Conditions: read-out: CLH(app)

CLint scaled | SMILES
8.1 mL/min/kg | Cc1cn(-c2ccc3n(c2=O)CCN(CCOc2cccc4ccc(F)cc24)C3=O)cn1
95.7 mL/min/kg | Cc1cn(-c2ccc3n(c2=O)CCN(CCOc2ccccc2C(C)(C)C)C3=O)cn1

Tested on: MDR1 (human)
Experiment: Efflux ratio of apparent permeability from basolateral to apical over apical to basolateral side in MDCK cells expressing human MDR1 at 2 uM after 5 hrs by transwell assay
Format: ADME, cell-based, Canis lupus familiaris
Conditions: dog
How it was run: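 MDR1/MDCK assay using MDCK cells transfected with the human P-glycoprotein gene; efflux ratio reported.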

efflux ratio at 5 h, 2 µM | SMILES
1.7 | Cc1cn(-c2ccc3n(c2=O)CCN(CCOc2ccccc2C(C)(C)C)C3=O)cn1

Target: Gamma-secretase
Experiment: Modulation of human gamma secretase overexpressed in CHO cells co-expressing wild type human APP assessed as inhibition of amyloid beta-42 production after 24 hrs by ELISA
Format: cell-based
Conditions: not given
How it was run: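 Whole-cell assay in CHO cells expressing wild-type APP; Aβ42 IC50 reported as geometric mean of at least two experiments.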

IC50 | SMILES
302 nM | Cc1cn(-c2ccc3n(c2=O)CCN(CCOc2ccccc2-c2csc(C)n2)C3=O)cn1
104 nM | Cc1cn(-c2ccc3n(c2=O)CCN(CCOc2ccccc2-c2cc(C)ns2)C3=O)cn1
18 nM | Cc1cn(-c2ccc3n(c2=O)CCN(CCOc2ccccc2-c2csc(C(F)(F)F)n2)C3=O)cn1
72 nM | Cc1cn(-c2ccc3n(c2=O)CCN(CCOc2ccccc2-c2cc(C(F)F)no2)C3=O)cn1
17 nM | Cc1cn(-c2ccc3n(c2=O)CCN(CCOc2ccccc2-c2cc(C(F)(F)F)no2)C3=O)cn1
25 nM | Cc1cn(-c2ccc3n(c2=O)CCN(CCOc2ccc(F)c4nc(C(F)(F)F)sc24)C3=O)cn1
128 nM | Cc1cn(-c2ccc3n(c2=O)CCN(CCOc2ccccc2C(C)(C)C)C3=O)cn1
73 nM | Cc1cn(-c2ccc3n(c2=O)CCN(CCOc2ccccc2C2CCC2)C3=O)cn1
59 nM | Cc1cn(-c2ccc3n(c2=O)CCN(CCOc2ccc(F)cc2C2CC(F)(F)C2)C3=O)cn1
30 nM | Cc1cn(-c2ccc3n(c2=O)CCN(CCOc2ccc(F)cc2C(C)(C)C(F)(F)F)C3=O)cn1
20 nM | Cc1cn(-c2ccc3n(c2=O)CCN(CCOc2ccc(F)cc2[C@@H](C)C(F)(F)F)C3=O)cn1
85 nM | Cc1cn(-c2ccc3n(c2=O)CCN(CCOc2ccc(F)cc2[C@H](C)C(F)(F)F)C3=O)cn1
6 nM | Cc1cn(-c2ccc3n(c2=O)CCN([C@@H](C)COc2ccc(F)cc2[C@@H](C)C(F)(F)F)C3=O)cn1

From ChEMBL document CHEMBL3580587, “Design of Pyridopyrazine-1,6-dione γ-Secretase Modulators that Align Potency, MDR Efflux Ratio, and Metabolic Stability” (ACS Med Chem Lett, 2015)
